Measurements taken from ChEMBL document CHEMBL2321803, “Antitrypanosomal lead discovery: identification of a ligand-efficient inhibitor of Trypanosoma cruzi CYP51 and parasite growth” (J Med Chem, 2013).
The source made the active and inactive calls. No cut-off for these calls is given here.

How the values were obtained:
Trypanosoma cruzi [1] = test: Antitrypanosomal activity against Trypanosoma cruzi trypomastigote infected in mouse NIH/3T3 cells after 96 hrs by luciferase reporter gene assay; details: NIH/3T3, 96 h
NIH3T3 = test: Cytotoxicity against mouse NIH/3T3 cells; assay type: cell-based
Summary of the method: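 Counterscreen on uninfected NIH 3T3 cells grown in DMEM with 10% FBS at 37 °C and 5% CO₂, run alongside the 96 h infection assay. EC50 is the mean of three independent experiments performed on different days.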

[2] = molecular target: Sterol 14-alpha demethylase (Trypanosoma cruzi (strain CL Brener), UniProt Q7Z1V1); test: Binding affinity to Trypanosoma cruzi recombinant full length CYP51 by spectrophotometric analysis
Sterol 14-alpha demethylase, sequence (Q7Z1V1 whole entry): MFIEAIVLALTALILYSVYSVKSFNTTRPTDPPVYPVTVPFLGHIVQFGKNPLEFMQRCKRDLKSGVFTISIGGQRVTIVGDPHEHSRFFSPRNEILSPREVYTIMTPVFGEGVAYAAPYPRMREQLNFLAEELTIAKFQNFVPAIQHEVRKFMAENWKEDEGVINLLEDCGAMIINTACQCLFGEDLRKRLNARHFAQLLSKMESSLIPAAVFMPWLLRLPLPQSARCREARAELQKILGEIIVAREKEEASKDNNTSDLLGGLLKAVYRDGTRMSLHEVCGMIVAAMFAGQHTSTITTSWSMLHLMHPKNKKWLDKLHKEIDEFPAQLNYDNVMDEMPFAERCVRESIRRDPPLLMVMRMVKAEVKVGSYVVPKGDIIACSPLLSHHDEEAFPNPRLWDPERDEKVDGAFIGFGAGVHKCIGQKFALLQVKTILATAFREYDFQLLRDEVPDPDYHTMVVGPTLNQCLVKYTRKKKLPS
Summary of the method: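 Purified full-length T. cruzi CYP51 (2 μM) was titrated with ligand at 0.5–10 μM, recording type 2 difference spectra at 350–450 nm, 25 °C. Apparent Kd came from ΔA425–390 versus free ligand, fitted to a rectangular hyperbola.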

[3] = Selectivity index, ratio of EC50 for mouse NIH/3T3 cells to EC50 for Trypanosoma cruzi trypomastigote; assay type: toxicity, cell-based, NIH3T3; details: read-out: Ratio EC50
Trypanosoma cruzi [4] = test: Antitrypanosomal activity against Trypanosoma cruzi trypomastigote infected in mouse NIH/3T3 cells at 9.5 uM incubated for 3 days post infection by DAPI-staining based immunofluorescence assay; assay type: functional, organism-based; details: NIH3T3
Summary of the method: (§1)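 NIH-3T3 cells on coverslips were infected 2 h with trypomastigotes (Tulahuen β-gal or Y luciferase), washed, then given drug for 3 days. Cells were fixed in 4% paraformaldehyde, permeabilised with Triton X-100 and stained with rabbit anti-T. cruzi (1:2000) plus Alexa 488 secondary and DAPI. Imaged at 60× oil, 50 fields per condition.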

Trypanosoma cruzi [5] = test: Antitrypanosomal activity against Trypanosoma cruzi Tulahuen infected in mouse NIH/3T3 cells after 48 to 72 hrs by beta-galactosidase reporter gene assay
Trypanosoma cruzi [6] = test: Antitrypanosomal activity against Trypanosoma cruzi Y infected in mouse NIH/3T3 cells after 48 to 72 hrs by luciferase reporter gene assay
[7] = Metabolic stability in rat microsomes after 20 mins in presence of ketoconazole; assay type: ADME, Microsome
Summary of the method: (§2)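 Liver microsomes (human, mouse or rat), with or without CYP inhibitor. Read-out is percent of compound metabolized at 20 min.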

Plasma [8] = test: Plasma protein binding in human; assay type: ADME, cell-free
[9] = Metabolic stability in mouse microsomes after 20 mins in presence of ketoconazole; assay type: ADME, Microsome
Summary of the method: as §2

Trypanosoma cruzi [10] = test: Antitrypanosomal activity against Trypanosoma cruzi Tulahuen […] after 24 hrs by beta-galactosidase reporter gene assay; assay type: functional, organism-based; details: LLC-MK2
[11] = Metabolic stability in human microsomes after 20 mins in presence of ketoconazole; assay type: ADME, Microsome
Summary of the method: as §2

[12] = Metabolic stability in rat microsomes after 20 mins; assay type: ADME, Microsome; details: read-out: Stability
Summary of the method: as §2

Plasma [13] = test: Metabolic stability in mouse plasma after 1 to 4 hrs; assay type: ADME, cell-free
[14] = Metabolic stability in human microsomes after 20 mins; assay type: ADME, Microsome; details: read-out: Stability
Summary of the method: as §2

[15] = Metabolic stability in rat microsomes after 20 mins in presence of quinidine; assay type: ADME, Microsome
Summary of the method: as §2

Trypanosoma cruzi [16] = test: Antitrypanosomal activity against Trypanosoma cruzi Y infected in […] cells after 24 hrs by luciferase reporter gene assay; assay type: functional, organism-based
Summary of the method: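 Y strain expressing firefly luciferase, trypomastigotes from LLC-MK2 cultures, infecting NIH/3T3 host cells (50 000 cells and 50 000 parasites per well). Drug added at infection (top 50 μM, DMSO <0.5%, duplicates) and washed out at 24, 48 or 72 h. D-luciferin at 150 μg/mL final added at 96 h, luminescence read 1 s. EC50 relative to 4 μM amphotericin B maximal inhibition.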

Caco-2 = test: Permeability across human Caco2 cells; assay type: ADME, cell-based
hERG (KCNH2) [17] = molecular target: T1, hERG (KCNH2) (Homo sapiens, UniProt Q12809); test: Inhibition of human ERG at 10 uM relative to control
T1 sequence (Q12809 whole entry): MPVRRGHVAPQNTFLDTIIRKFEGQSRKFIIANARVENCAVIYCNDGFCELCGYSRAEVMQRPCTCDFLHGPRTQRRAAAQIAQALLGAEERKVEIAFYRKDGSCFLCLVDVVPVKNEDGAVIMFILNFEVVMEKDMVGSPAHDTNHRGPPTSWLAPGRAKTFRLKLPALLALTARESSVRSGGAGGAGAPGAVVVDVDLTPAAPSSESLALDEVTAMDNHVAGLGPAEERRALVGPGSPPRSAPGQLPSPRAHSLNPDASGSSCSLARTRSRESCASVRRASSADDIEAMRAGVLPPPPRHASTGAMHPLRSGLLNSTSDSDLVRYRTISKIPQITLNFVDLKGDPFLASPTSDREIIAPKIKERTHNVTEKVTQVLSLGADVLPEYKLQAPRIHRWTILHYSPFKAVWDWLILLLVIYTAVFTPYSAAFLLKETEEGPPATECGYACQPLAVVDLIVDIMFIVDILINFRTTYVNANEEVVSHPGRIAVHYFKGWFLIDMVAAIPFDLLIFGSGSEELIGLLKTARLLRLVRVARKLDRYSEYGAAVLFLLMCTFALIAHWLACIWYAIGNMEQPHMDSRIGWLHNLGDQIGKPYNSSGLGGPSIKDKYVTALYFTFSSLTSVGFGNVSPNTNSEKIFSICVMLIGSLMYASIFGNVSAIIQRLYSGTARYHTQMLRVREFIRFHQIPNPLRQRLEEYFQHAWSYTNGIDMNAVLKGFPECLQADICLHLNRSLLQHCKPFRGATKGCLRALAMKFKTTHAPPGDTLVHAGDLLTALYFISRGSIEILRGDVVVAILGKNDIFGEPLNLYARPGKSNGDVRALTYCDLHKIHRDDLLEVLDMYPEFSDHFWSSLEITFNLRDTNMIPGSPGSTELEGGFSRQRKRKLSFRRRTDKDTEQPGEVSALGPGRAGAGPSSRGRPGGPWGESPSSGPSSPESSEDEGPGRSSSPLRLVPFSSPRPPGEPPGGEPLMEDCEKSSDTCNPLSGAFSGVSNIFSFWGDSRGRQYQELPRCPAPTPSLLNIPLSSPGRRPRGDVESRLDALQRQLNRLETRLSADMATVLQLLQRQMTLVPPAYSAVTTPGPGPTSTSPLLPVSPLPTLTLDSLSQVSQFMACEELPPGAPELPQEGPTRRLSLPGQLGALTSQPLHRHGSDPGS

Plasma [18] = test: Metabolic stability in human plasma after 1 to 4 hrs; assay type: ADME, cell-free
hERG (KCNH2) [19] = molecular target: T1, hERG (KCNH2); test: Inhibition of human ERG at 1 uM relative to control
[20] = Metabolic stability in human microsomes after 20 mins in presence of quinidine; assay type: ADME, Microsome
Summary of the method: as §2

Trypanosoma cruzi [21] = test: Antitrypanosomal activity against Trypanosoma cruzi trypomastigote infected in mouse NIH/3T3 cells at 0.4 uM incubated for 3 days post infection by DAPI-staining based immunofluorescence assay; assay type: functional, organism-based; details: NIH3T3
Summary of the method: as §1

[22] = Metabolic stability in mouse microsomes after 20 mins; assay type: ADME, Microsome; details: read-out: Stability
Summary of the method: as §2

[23] = Metabolic stability in mouse microsomes after 20 mins in presence of quinidine; assay type: ADME, Microsome
Summary of the method: as §2

Plasma [24] = test: Plasma protein binding in mouse; assay type: ADME, cell-free

Structure (SMILES)	EC50 (Trypanosoma cruzi [1])	EC50 (NIH3T3)	selectivity ratio [3]	further results
Cc1cc(Oc2cccc(Cn3cnc4ccccc43)c2)cc(C)c1Cl	3.7 µM	40 µM	–	–
Cc1cc(Oc2cccc(CN3CCOCC3)c2)cc(C)c1Cl	3.7 µM	> 100 µM	–	–
Cc1ccccc1Oc1cccc(Cn2ccnc2)c1	0.711 µM	79.3 µM	112	Kd [2]: 0.18 µM
Clc1ccc(COc2cccc(Cn3ccnc3)c2)cc1	0.042 µM	76.2 µM	1810	–
Cc1cc(Oc2cccc(Cn3ccc4ccccc43)c2)cc(C)c1Cl	10.7 µM	> 100 µM	–	–
c1ccc(Oc2cccc(Cn3ccnc3)c2)cc1	1.63 µM	> 100 µM	> 60	–
O=C(Cn1ccnc1[N+](=O)[O-])NCc1ccccc1 [BENZNIDAZOLE]	1.9 µM	> 50 µM	–	Activity (Trypanosoma cruzi [4]): Active; Activity (Trypanosoma cruzi [5]): Active; Activity (Trypanosoma cruzi [6]): Active
Cc1cc(Oc2cccc(CN3CCN(C)CC3)c2)cc(C)c1Cl	6.2 µM	29.7 µM	–	–
Cc1cc(Oc2cccc(Cn3cnnc3)c2)cc(C)c1Cl	11.2 µM	> 100 µM	–	–
Cc1nnc(-c2cccc(Oc3cc(C)c(Cl)c(C)c3)c2)s1	12.3 µM	> 100 µM	–	–
Cc1cc(Oc2cccc(Cn3cncn3)c2)cc(C)c1Cl	1.1 µM	75.9 µM	–	–
Cc1cc(OCCCCn2ccnc2)cc(C)c1Cl	0.0051 µM	–	–	–
Clc1ccc(CCOc2cccc(Cn3ccnc3)c2)cc1	0.53 µM	71.1 µM	134	–
Cc1nnc(Cc2cccc(Oc3cc(C)c(Cl)c(C)c3)c2)o1	3.4 µM	6.2 µM	–	–
Cc1cc(Oc2cccc(Cn3cccn3)c2)cc(C)c1Cl	2.8 µM	> 100 µM	–	–
Cc1cc(Oc2cccc(Cn3cc4ccccc4n3)c2)cc(C)c1Cl	9.8 µM	> 100 µM	–	–
Cc1cc(OCCCCCn2ccnc2)cc(C)c1Cl	0.0025 µM	–	–	–

Structure (SMILES)	EC50 (Trypanosoma cruzi [1])	EC50 (NIH3T3)	selectivity ratio [3]	further results
Cc1cc([N+](=O)[O-])ccc1Nc1cccc(Cn2ccnc2)c1	0.072 µM	> 100 µM	> 1000	–
Cc1cc(Oc2cccc(Cn3ncc4ccccc43)c2)cc(C)c1Cl	13.4 µM	> 100 µM	–	–
O=C(Nc1cccc(Cl)c1)Nc1ccccc1-n1ccnc1	0.461 µM	–	–	–
Cc1cc(Oc2cccc(Cn3ccnc3)c2)cc(C)c1Cl	0.08 µM	13.5 µM	169	Stability [7]: Stable; PPB (Plasma [8]): > 99.8%; Stability [9]: Stable; Activity (Trypanosoma cruzi [10]): Active; Stability [11]: Stable; remaining at 20 min [12]: 36%; Stability (Plasma [13]): 4%; remaining at 20 min [14]: 39%; Kd [2]: 0.067 µM; Stability [15]: Stable; Activity (Trypanosoma cruzi [16]): Active; permeability (Caco-2): 20.97 ×10⁻⁶ cm/s; inhibition at 10 µM (hERG (KCNH2) [17]): 94%; Stability (Plasma [18]): -9.7%; inhibition at 1 µM (hERG (KCNH2) [19]): 19%; Stability [20]: Stable; Activity (Trypanosoma cruzi [21]): Active; remaining at 20 min [22]: 29%; Stability [23]: Stable; PPB (Plasma [24]): > 99.8%
Cc1cc(Oc2cccc(Cn3nccn3)c2)cc(C)c1Cl	5.4 µM	> 100 µM	–	–
Cc1cc(C)cc(Oc2cccc(Cn3ccnc3)c2)c1	0.33 µM	> 100 µM	> 300	–
Cc1nnc(Cc2cccc(Oc3cc(C)c(Cl)c(C)c3)c2)s1	2.2 µM	3.8 µM	–	–
Cc1cc(OCCCCCCn2ccnc2)cc(C)c1Cl	0.023 µM	–	–	–
O=C(N[C@@H](Cn1ccnc1)c1ccccc1)c1ccc(-c2ccc(Cl)cc2)cc1	–	–	–	Kd [2]: 0.07 µM
Cc1cccc(OCCCCCn2ccnc2)c1	0.443 µM	–	–	–
c1ccc(-c2cccc(Oc3cccc(Cn4ccnc4)c3)c2)cc1	0.282 µM	34 µM	121	–
COc1cccc(Nc2cccc(Cn3ccnc3)c2)c1	0.167 µM	> 100 µM	> 500	Kd [2]: 0.21 µM
Cc1cccc(Oc2cccc(Cn3ccnc3)c2)c1	0.33 µM	78.7 µM	238	–
Clc1ccc(Oc2cccc(Cn3ccnc3)c2)cc1	0.65 µM	> 100 µM	> 150	–
Cc1cc(Oc2cccc(Cn3ccnn3)c2)cc(C)c1Cl	1.1 µM	66.8 µM	–	–
Cc1nnc(-c2cccc(Oc3cc(C)c(Cl)c(C)c3)c2)o1	14.1 µM	46.1 µM	–	–
